# Assay results published in ChEMBL document CHEMBL1122079, “Tryptophan analogues. 1. Synthesis and antihypertensive activity of positional isomers” (1982).
# Tested on: Felis catus
# Test: Control blood pressure in normotensive anesthetized cat at dose 10 mg/Kg iv
row,SMILES,control BP [mmHg]
1,COC(=O)C(CN)c1cn(C)c2ccc(OC)cc12.Cl (stereo unspecified),165
2,NC(Cc1c[nH]c2ccc(O)cc12)C(=O)O (stereo unspecified),162
3,CCOC(=O)CC(c1nnn[nH]1)c1c[nH]c2cccc(Cl)c12 (stereo unspecified),135
4,COC(=O)C(CN)c1c[nH]c2ccc(Cl)cc12.Cl (stereo unspecified),160
5,CCOC(=O)NCC(c1nnn[nH]1)c1c[nH]c2ccccc12 (stereo unspecified),155
6,COC(=O)C(CN)c1c[nH]c2ccc(Br)cc12.Cl (stereo unspecified),125
7,CCOC(=O)CC(CNC(C)=O)c1c[nH]c2ccccc12 (stereo unspecified),169
8,COC(=O)CC(CN)c1c[nH]c2ccccc12 (stereo unspecified),184
9,COC(=O)C(CN)c1c[nH]c2ccc(OC)cc12.Cl (stereo unspecified) [INDORENATE HYDROCHLORIDE],162
10,CCOC(=O)C(CNC(C)=O)c1cn(C(=O)OCC)c2cccc(Cl)c12 (stereo unspecified),183
11,COC(=O)C(CN)c1c[nH]c2cccc(Cl)c12.Cl (stereo unspecified),131
12,COC(=O)C(CN)c1c[nH]c2cc(OC)c(OC)cc12.Cl (stereo unspecified),160
13,CCOC(=O)C(CNC(C)=O)c1cn(C(=O)OCC)c2cc(Cl)ccc12 (stereo unspecified),165
14,NCC(CC(=O)O)c1c[nH]c2ccccc12 (stereo unspecified),152
15,COC(=O)CC(CN)c1c[nH]c2cc(Cl)ccc12 (stereo unspecified),158
16,COC(=O)CC(CN)c1c[nH]c2ccc(OC)cc12 (stereo unspecified),166
17,NCC(C(=O)O)c1c[nH]c2ccccc12 (stereo unspecified),153
18,COC(=O)C(CN)c1c[nH]c2cc(Cl)ccc12.Cl (stereo unspecified),140

# Tested on: Rattus norvegicus
# Test: Antihypertensive activity in renal hypertensive rats 4 hr after oral administration (10 mg/Kg)
# Format: functional
# How it was run: (§1)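 Renal hypertensive rats (5 or 10 per group), 10 mg/kg given orally. Systolic pressure measured indirectly by tail occluding cuff with pulse sensor, once before dosing as control and again at 1, 2, 4, 6 and 8 h. Values are changes in mean systolic pressure from control (mmHg). Significance of control vs posttreatment assessed by Wilcoxon's signed rank test (p < 0.05).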
row,SMILES,BP [mmHg]
1,COC(=O)C(CN)c1cn(C)c2ccc(OC)cc12.Cl (stereo unspecified),3
2,NC(Cc1c[nH]c2ccc(O)cc12)C(=O)O (stereo unspecified),0
3,CCOC(=O)CC(c1nnn[nH]1)c1c[nH]c2cccc(Cl)c12 (stereo unspecified),-5
4,COC(=O)C(CN)c1c[nH]c2ccc(Cl)cc12.Cl (stereo unspecified),0
5,CCOC(=O)NCC(c1nnn[nH]1)c1c[nH]c2ccccc12 (stereo unspecified),-24
6,COC(=O)C(CN)c1c[nH]c2ccc(Br)cc12.Cl (stereo unspecified),6
7,CCOC(=O)CC(CNC(C)=O)c1c[nH]c2ccccc12 (stereo unspecified),-7
8,COC(=O)CC(CN)c1c[nH]c2ccccc12 (stereo unspecified),2
9,COC(=O)C(CN)c1c[nH]c2ccc(OC)cc12.Cl (stereo unspecified) [INDORENATE HYDROCHLORIDE],-38
10,CCOC(=O)C(CNC(C)=O)c1cn(C(=O)OCC)c2cccc(Cl)c12 (stereo unspecified),3
11,COC(=O)C(CN)c1c[nH]c2cccc(Cl)c12.Cl (stereo unspecified),-20
12,COC(=O)C(CN)c1c[nH]c2cc(OC)c(OC)cc12.Cl (stereo unspecified),-4
13,CCOC(=O)C(CNC(C)=O)c1cn(C(=O)OCC)c2cc(Cl)ccc12 (stereo unspecified),-12
14,NCC(CC(=O)O)c1c[nH]c2ccccc12 (stereo unspecified),-3
15,COC(=O)CC(CN)c1c[nH]c2cc(Cl)ccc12 (stereo unspecified),-3
16,COC(=O)CC(CN)c1c[nH]c2ccc(OC)cc12 (stereo unspecified),-6
17,NCC(C(=O)O)c1c[nH]c2ccccc12 (stereo unspecified),-10
18,COC(=O)C(CN)c1c[nH]c2cc(Cl)ccc12.Cl (stereo unspecified),-17

# Tested on: Rattus norvegicus
# Test: Antihypertensive activity in renal hypertensive rats 2 hr after oral administration (10 mg/Kg)
# Format: functional
# How it was run: as §1
row,SMILES,BP [mmHg]
1,COC(=O)C(CN)c1cn(C)c2ccc(OC)cc12.Cl (stereo unspecified),-6
2,NC(Cc1c[nH]c2ccc(O)cc12)C(=O)O (stereo unspecified),-5
3,CCOC(=O)CC(c1nnn[nH]1)c1c[nH]c2cccc(Cl)c12 (stereo unspecified),-12
4,COC(=O)C(CN)c1c[nH]c2ccc(Cl)cc12.Cl (stereo unspecified),-5
5,CCOC(=O)NCC(c1nnn[nH]1)c1c[nH]c2ccccc12 (stereo unspecified),-6
6,COC(=O)C(CN)c1c[nH]c2ccc(Br)cc12.Cl (stereo unspecified),-10
7,CCOC(=O)CC(CNC(C)=O)c1c[nH]c2ccccc12 (stereo unspecified),-11
8,COC(=O)CC(CN)c1c[nH]c2ccccc12 (stereo unspecified),-11
9,COC(=O)C(CN)c1c[nH]c2ccc(OC)cc12.Cl (stereo unspecified) [INDORENATE HYDROCHLORIDE],-71
10,CCOC(=O)C(CNC(C)=O)c1cn(C(=O)OCC)c2cccc(Cl)c12 (stereo unspecified),-1
11,COC(=O)C(CN)c1c[nH]c2cccc(Cl)c12.Cl (stereo unspecified),-9
12,COC(=O)C(CN)c1c[nH]c2cc(OC)c(OC)cc12.Cl (stereo unspecified),-2
13,CCOC(=O)C(CNC(C)=O)c1cn(C(=O)OCC)c2cc(Cl)ccc12 (stereo unspecified),-12
14,NCC(CC(=O)O)c1c[nH]c2ccccc12 (stereo unspecified),-3
15,COC(=O)CC(CN)c1c[nH]c2cc(Cl)ccc12 (stereo unspecified),-4
16,COC(=O)CC(CN)c1c[nH]c2ccc(OC)cc12 (stereo unspecified),-15
17,NCC(C(=O)O)c1c[nH]c2ccccc12 (stereo unspecified),-8
18,COC(=O)C(CN)c1c[nH]c2cc(Cl)ccc12.Cl (stereo unspecified),-23

# Tested on: Rattus norvegicus
# Test: Antihypertensive activity in renal hypertensive rats 8 hr after oral administration (10 mg/Kg)
# Format: functional
# How it was run: as §1
row,SMILES,BP [mmHg]
1,COC(=O)C(CN)c1cn(C)c2ccc(OC)cc12.Cl (stereo unspecified),7
2,NC(Cc1c[nH]c2ccc(O)cc12)C(=O)O (stereo unspecified),-1
3,CCOC(=O)CC(c1nnn[nH]1)c1c[nH]c2cccc(Cl)c12 (stereo unspecified),4
4,COC(=O)C(CN)c1c[nH]c2ccc(Cl)cc12.Cl (stereo unspecified),5
5,CCOC(=O)NCC(c1nnn[nH]1)c1c[nH]c2ccccc12 (stereo unspecified),-15
6,COC(=O)C(CN)c1c[nH]c2ccc(Br)cc12.Cl (stereo unspecified),7
7,CCOC(=O)CC(CNC(C)=O)c1c[nH]c2ccccc12 (stereo unspecified),-2
8,COC(=O)CC(CN)c1c[nH]c2ccccc12 (stereo unspecified),-1
9,COC(=O)C(CN)c1c[nH]c2ccc(OC)cc12.Cl (stereo unspecified) [INDORENATE HYDROCHLORIDE],2
10,CCOC(=O)C(CNC(C)=O)c1cn(C(=O)OCC)c2cccc(Cl)c12 (stereo unspecified),2
11,COC(=O)C(CN)c1c[nH]c2cccc(Cl)c12.Cl (stereo unspecified),-8
12,COC(=O)C(CN)c1c[nH]c2cc(OC)c(OC)cc12.Cl (stereo unspecified),-2
13,CCOC(=O)C(CNC(C)=O)c1cn(C(=O)OCC)c2cc(Cl)ccc12 (stereo unspecified),-3
14,NCC(CC(=O)O)c1c[nH]c2ccccc12 (stereo unspecified),1
15,COC(=O)CC(CN)c1c[nH]c2cc(Cl)ccc12 (stereo unspecified),-6
16,COC(=O)CC(CN)c1c[nH]c2ccc(OC)cc12 (stereo unspecified),-12
17,NCC(C(=O)O)c1c[nH]c2ccccc12 (stereo unspecified),-8
18,COC(=O)C(CN)c1c[nH]c2cc(Cl)ccc12.Cl (stereo unspecified),-7

# Tested on: Rattus norvegicus
# Test: Antihypertensive activity in renal hypertensive rats 1 hr after oral administration (10 mg/Kg)
# Format: functional
# How it was run: as §1
row,SMILES,BP [mmHg]
1,COC(=O)C(CN)c1cn(C)c2ccc(OC)cc12.Cl (stereo unspecified),-5
2,NC(Cc1c[nH]c2ccc(O)cc12)C(=O)O (stereo unspecified),-9
3,CCOC(=O)CC(c1nnn[nH]1)c1c[nH]c2cccc(Cl)c12 (stereo unspecified),-4
4,COC(=O)C(CN)c1c[nH]c2ccc(Cl)cc12.Cl (stereo unspecified),-8
5,CCOC(=O)NCC(c1nnn[nH]1)c1c[nH]c2ccccc12 (stereo unspecified),-10
6,COC(=O)C(CN)c1c[nH]c2ccc(Br)cc12.Cl (stereo unspecified),-6
7,CCOC(=O)CC(CNC(C)=O)c1c[nH]c2ccccc12 (stereo unspecified),-8
8,COC(=O)CC(CN)c1c[nH]c2ccccc12 (stereo unspecified),-1
9,COC(=O)C(CN)c1c[nH]c2ccc(OC)cc12.Cl (stereo unspecified) [INDORENATE HYDROCHLORIDE],-85
10,CCOC(=O)C(CNC(C)=O)c1cn(C(=O)OCC)c2cccc(Cl)c12 (stereo unspecified),-8
11,COC(=O)C(CN)c1c[nH]c2cccc(Cl)c12.Cl (stereo unspecified),-7
12,COC(=O)C(CN)c1c[nH]c2cc(OC)c(OC)cc12.Cl (stereo unspecified),-15
13,CCOC(=O)C(CNC(C)=O)c1cn(C(=O)OCC)c2cc(Cl)ccc12 (stereo unspecified),-18
14,NCC(CC(=O)O)c1c[nH]c2ccccc12 (stereo unspecified),-11
15,COC(=O)CC(CN)c1c[nH]c2cc(Cl)ccc12 (stereo unspecified),2
16,COC(=O)CC(CN)c1c[nH]c2ccc(OC)cc12 (stereo unspecified),-14
17,NCC(C(=O)O)c1c[nH]c2ccccc12 (stereo unspecified),-6
18,COC(=O)C(CN)c1c[nH]c2cc(Cl)ccc12.Cl (stereo unspecified),-14

# Tested on: Rattus norvegicus
# Test: Antihypertensive activity in renal hypertensive rats 6 hr after oral administration (10 mg/Kg)
# Format: functional
# How it was run: as §1
row,SMILES,BP [mmHg]
1,COC(=O)C(CN)c1cn(C)c2ccc(OC)cc12.Cl (stereo unspecified),1
2,NC(Cc1c[nH]c2ccc(O)cc12)C(=O)O (stereo unspecified),6
3,CCOC(=O)CC(c1nnn[nH]1)c1c[nH]c2cccc(Cl)c12 (stereo unspecified),-2
4,COC(=O)C(CN)c1c[nH]c2ccc(Cl)cc12.Cl (stereo unspecified),2
5,CCOC(=O)NCC(c1nnn[nH]1)c1c[nH]c2ccccc12 (stereo unspecified),-17
6,COC(=O)C(CN)c1c[nH]c2ccc(Br)cc12.Cl (stereo unspecified),8
7,CCOC(=O)CC(CNC(C)=O)c1c[nH]c2ccccc12 (stereo unspecified),-6
8,COC(=O)CC(CN)c1c[nH]c2ccccc12 (stereo unspecified),-7
9,COC(=O)C(CN)c1c[nH]c2ccc(OC)cc12.Cl (stereo unspecified) [INDORENATE HYDROCHLORIDE],-10
10,CCOC(=O)C(CNC(C)=O)c1cn(C(=O)OCC)c2cccc(Cl)c12 (stereo unspecified),0
11,COC(=O)C(CN)c1c[nH]c2cccc(Cl)c12.Cl (stereo unspecified),-9
12,COC(=O)C(CN)c1c[nH]c2cc(OC)c(OC)cc12.Cl (stereo unspecified),-7
13,CCOC(=O)C(CNC(C)=O)c1cn(C(=O)OCC)c2cc(Cl)ccc12 (stereo unspecified),-7
14,NCC(CC(=O)O)c1c[nH]c2ccccc12 (stereo unspecified),-14
15,COC(=O)CC(CN)c1c[nH]c2cc(Cl)ccc12 (stereo unspecified),-11
16,COC(=O)CC(CN)c1c[nH]c2ccc(OC)cc12 (stereo unspecified),-13
17,NCC(C(=O)O)c1c[nH]c2ccccc12 (stereo unspecified),-13
18,COC(=O)C(CN)c1c[nH]c2cc(Cl)ccc12.Cl (stereo unspecified),-15

# Tested on: Felis catus
# Test: Change in blood pressure in normotensive anesthetized cat.
# Format: functional
# How it was run: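 Normotensive cats of either sex (2-4 kg) anesthetized with α-chloralose (80 mg/kg iv). Trachea, femoral artery and jugular vein cannulated. Compound given iv at 10 mg/kg, with 1 mg/kg iv used in one case. Mean blood pressure recorded by pressure transducer before and 30 min after dosing, reported as decrease in mmHg.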
row,SMILES,BP [mmHg]
1,COC(=O)C(CN)c1cn(C)c2ccc(OC)cc12.Cl (stereo unspecified),20
2,NC(Cc1c[nH]c2ccc(O)cc12)C(=O)O (stereo unspecified),-24
3,CCOC(=O)CC(c1nnn[nH]1)c1c[nH]c2cccc(Cl)c12 (stereo unspecified),-35
4,COC(=O)C(CN)c1c[nH]c2ccc(Cl)cc12.Cl (stereo unspecified),-61
5,CCOC(=O)NCC(c1nnn[nH]1)c1c[nH]c2ccccc12 (stereo unspecified),5
6,COC(=O)C(CN)c1c[nH]c2ccc(Br)cc12.Cl (stereo unspecified),-35
7,CCOC(=O)CC(CNC(C)=O)c1c[nH]c2ccccc12 (stereo unspecified),-21
8,COC(=O)CC(CN)c1c[nH]c2ccccc12 (stereo unspecified),-4
9,COC(=O)C(CN)c1c[nH]c2ccc(OC)cc12.Cl (stereo unspecified) [INDORENATE HYDROCHLORIDE],-82
10,CCOC(=O)C(CNC(C)=O)c1cn(C(=O)OCC)c2cccc(Cl)c12 (stereo unspecified),11
11,COC(=O)C(CN)c1c[nH]c2cccc(Cl)c12.Cl (stereo unspecified),-10
12,COC(=O)C(CN)c1c[nH]c2cc(OC)c(OC)cc12.Cl (stereo unspecified),-16
13,CCOC(=O)C(CNC(C)=O)c1cn(C(=O)OCC)c2cc(Cl)ccc12 (stereo unspecified),-2
14,NCC(CC(=O)O)c1c[nH]c2ccccc12 (stereo unspecified),-11
15,COC(=O)CC(CN)c1c[nH]c2cc(Cl)ccc12 (stereo unspecified),-10
16,COC(=O)CC(CN)c1c[nH]c2ccc(OC)cc12 (stereo unspecified),-25
17,NCC(C(=O)O)c1c[nH]c2ccccc12 (stereo unspecified),-10
18,COC(=O)C(CN)c1c[nH]c2cc(Cl)ccc12.Cl (stereo unspecified),-7
